Experimental data reported in ChEMBL document CHEMBL5260840 (J Med Chem, 2019).
Activity calls are given as the source filed them. No cut-off for these calls is given here.

How the values were obtained:
[1] = molecular target: T1, von Hippel-Lindau disease tumor suppressor/Bromodomain-containing protein 7 (Homo sapiens) (UniProt Q9NPI1+P40337); test: PROTAC activity at VHL/BRD7 in human Ri-1 cells assessed as remaining BRD7 protein level at 1 uM incubated for 8 hrs by Western blot analysis relative to control; format: cell-based
T1 sequence (P40337 whole entry, looked up): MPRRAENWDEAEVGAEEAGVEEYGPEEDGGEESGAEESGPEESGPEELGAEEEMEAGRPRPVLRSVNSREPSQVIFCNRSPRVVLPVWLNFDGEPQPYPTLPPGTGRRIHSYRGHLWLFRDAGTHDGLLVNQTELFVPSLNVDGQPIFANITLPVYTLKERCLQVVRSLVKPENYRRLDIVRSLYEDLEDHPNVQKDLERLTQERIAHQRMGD
T1 sequence (Q9NPI1 whole entry, looked up): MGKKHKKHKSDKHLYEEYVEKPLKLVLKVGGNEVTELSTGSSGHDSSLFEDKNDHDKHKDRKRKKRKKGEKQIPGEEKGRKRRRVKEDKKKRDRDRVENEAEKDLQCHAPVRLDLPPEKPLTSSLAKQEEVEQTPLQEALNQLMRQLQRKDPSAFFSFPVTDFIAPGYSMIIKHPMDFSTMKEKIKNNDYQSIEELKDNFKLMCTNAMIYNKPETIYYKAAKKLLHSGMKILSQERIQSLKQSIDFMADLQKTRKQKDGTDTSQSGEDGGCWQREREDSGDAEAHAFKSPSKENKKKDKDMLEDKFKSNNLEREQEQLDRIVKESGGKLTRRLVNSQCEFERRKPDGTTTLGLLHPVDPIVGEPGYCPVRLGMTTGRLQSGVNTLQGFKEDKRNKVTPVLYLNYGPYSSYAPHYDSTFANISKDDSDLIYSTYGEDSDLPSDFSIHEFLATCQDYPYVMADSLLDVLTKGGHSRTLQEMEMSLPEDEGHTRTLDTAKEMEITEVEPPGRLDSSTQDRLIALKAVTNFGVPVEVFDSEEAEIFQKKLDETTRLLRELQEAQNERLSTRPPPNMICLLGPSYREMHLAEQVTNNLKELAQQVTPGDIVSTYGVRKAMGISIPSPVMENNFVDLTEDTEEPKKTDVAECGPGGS

[2] = molecular target: T2, von Hippel-Lindau disease tumor suppressor/Bromodomain-containing protein 9 (Homo sapiens) (UniProt Q9H8M2+P40337); test: PROTAC activity at VHL/BRD9 in human Ri-1 cells assessed as remaining BRD9 protein level at 1 uM incubated for 2 hrs by Western blot analysis relative to control; format: cell-based
T2 sequence (P40337 whole entry, looked up): as the sequence (P40337 whole entry, looked up) above
T2 sequence (Q9H8M2 whole entry, looked up): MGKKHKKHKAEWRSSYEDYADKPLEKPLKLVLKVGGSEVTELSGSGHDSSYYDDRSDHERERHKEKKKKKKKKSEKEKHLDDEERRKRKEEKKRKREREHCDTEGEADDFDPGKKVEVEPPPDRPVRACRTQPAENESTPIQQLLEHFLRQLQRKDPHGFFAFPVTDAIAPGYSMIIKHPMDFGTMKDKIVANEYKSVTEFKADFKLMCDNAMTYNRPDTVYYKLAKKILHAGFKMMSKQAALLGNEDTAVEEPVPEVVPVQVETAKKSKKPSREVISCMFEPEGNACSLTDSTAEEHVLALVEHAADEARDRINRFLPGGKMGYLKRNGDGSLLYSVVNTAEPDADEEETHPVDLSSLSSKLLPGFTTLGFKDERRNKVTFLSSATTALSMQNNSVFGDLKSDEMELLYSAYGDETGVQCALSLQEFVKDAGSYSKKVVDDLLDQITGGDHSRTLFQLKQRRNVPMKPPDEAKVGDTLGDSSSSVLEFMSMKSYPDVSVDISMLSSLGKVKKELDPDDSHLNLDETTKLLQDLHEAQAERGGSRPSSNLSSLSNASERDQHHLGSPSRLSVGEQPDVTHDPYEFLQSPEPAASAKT
Outline: (§1)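 Ri-1 cells exposed to compound for the stated time before harvest; BRD9, BRD7 and β-actin measured by Western blot, band intensities quantified and set against DMSO-treated control.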

[3] = molecular target: T2, von Hippel-Lindau disease tumor suppressor/Bromodomain-containing protein 9 (Homo sapiens); test: PROTAC activity at VHL/BRD9 in human HeLa cells assessed as apparent half-life of BRD9 at 1 uM; format: cell-based
[4] = molecular target: T3, Von Hippel-Lindau disease tumor suppressor/Elongin B/Elongin C (Homo sapiens) (UniProt P40337+Q15370+Q15369); test: Co-operative binding affinity to 6His-tagged human VHL/ElonginC/ElonginB expressed in Escherichia coli BL21 (DE3) cells assessed as total gibb's free energy change in the presence of BRD9-BD as complex with compound by ITC analysis
T3 sequence (P40337 whole entry, looked up): as the sequence (P40337 whole entry, looked up) above
T3 sequence (Q15369 whole entry, looked up): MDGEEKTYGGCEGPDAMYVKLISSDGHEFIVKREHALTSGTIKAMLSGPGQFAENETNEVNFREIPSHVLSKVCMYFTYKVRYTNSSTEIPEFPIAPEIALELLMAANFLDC
T3 sequence (Q15370 whole entry, looked up): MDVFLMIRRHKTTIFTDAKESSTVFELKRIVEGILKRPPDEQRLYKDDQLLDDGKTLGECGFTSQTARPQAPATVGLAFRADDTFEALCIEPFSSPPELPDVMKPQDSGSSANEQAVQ

[5] = molecular target: T3, Von Hippel-Lindau disease tumor suppressor/Elongin B/Elongin C (Homo sapiens); test: Co-operative binding affinity to 6His-tagged human VHL/ElonginC/ElonginB expressed in Escherichia coli BL21 (DE3) cells assessed as maximal intensity in the presence of BRD9-BD as complex with compound incubated for 1 hrs by AlphaLISA proximity assay
[6] = molecular target: T2, von Hippel-Lindau disease tumor suppressor/Bromodomain-containing protein 9 (Homo sapiens); test: PROTAC activity at VHL/BRD9 in human HeLa cells assessed as protein degradation at 1 uM incubated for 4 hrs by Western blot analysis relative to control; format: cell-based
Outline: (§2)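 HeLa cells treated with compound for the stated time before harvest; BRD9, BRD7 and β-actin detected by Western blot with β-actin loading control; band intensities quantified.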

[7] = molecular target: T2, von Hippel-Lindau disease tumor suppressor/Bromodomain-containing protein 9 (Homo sapiens); test: PROTAC activity at VHL/BRD9 in human HeLa cells assessed as BRD9 protein degradation at 1 uM incubated for 8 hrs by Western blot analysis; format: cell-based; outline: as §2
[8] = molecular target: T2, von Hippel-Lindau disease tumor suppressor/Bromodomain-containing protein 9 (Homo sapiens); test: PROTAC activity at VHL/BRD9 in human HeLa cells assessed as maximal protein degradation at 10 uM incubated for 4 hrs by Western blot analysis relative to control; format: cell-based; outline: as §2
[9] = molecular target: T2, von Hippel-Lindau disease tumor suppressor/Bromodomain-containing protein 9 (Homo sapiens); test: PROTAC activity at VHL/BRD9 in human HeLa cells assessed as BRD9 protein degradation at 1 uM incubated for 4 hrs by Western blot analysis relative to control; format: cell-based; outline: as §2
[10] = molecular target: T2, von Hippel-Lindau disease tumor suppressor/Bromodomain-containing protein 9 (Homo sapiens); test: PROTAC activity at VHL/BRD9 in human HeLa cells assessed as remaining BRD9 protein level at 1 uM incubated for 16 hrs by Western blot analysis relative to control; format: cell-based; outline: as §2
[11] = molecular target: T2, von Hippel-Lindau disease tumor suppressor/Bromodomain-containing protein 9 (Homo sapiens); test: PROTAC activity at VHL/BRD9 in human Ri-1 cells assessed as remaining BRD9 protein level at 1 uM incubated for 8 hrs by Western blot analysis relative to control; format: cell-based; outline: as §1
[12] = molecular target: T1, von Hippel-Lindau disease tumor suppressor/Bromodomain-containing protein 7 (Homo sapiens); test: PROTAC activity at VHL/BRD7 in human HeLa cells assessed as remaining BRD7 protein level at 1 uM incubated for 4 hrs by Western blot analysis relative to control; format: cell-based
[13] = molecular target: T1, von Hippel-Lindau disease tumor suppressor/Bromodomain-containing protein 7 (Homo sapiens); test: PROTAC activity at VHL/BRD7 in human HeLa cells assessed as remaining BRD7 protein level at 1 uM incubated for 16 hrs by Western blot analysis relative to control; format: cell-based
[14] = molecular target: T1, von Hippel-Lindau disease tumor suppressor/Bromodomain-containing protein 7 (Homo sapiens); test: PROTAC activity at VHL/BRD7 in human Ri-1 cells assessed as remaining BRD7 protein level at 1 uM incubated for 2 hrs by Western blot analysis relative to control; format: cell-based
[15] = molecular target: Bromodomain-containing protein 4 (Homo sapiens) (UniProt O60885)
[16] = molecular target: T4, Protein cereblon/Bromodomain-containing protein 9 (Homo sapiens) (UniProt Q9H8M2+Q96SW2); test: PROTAC activity at CRBN/BRD9 in human HeLa cells assessed as remaining BRD9 protein level at 1 uM incubated for 4 hrs by Western blot analysis relative to control; format: cell-based
T4 sequence (Q96SW2 whole entry, looked up): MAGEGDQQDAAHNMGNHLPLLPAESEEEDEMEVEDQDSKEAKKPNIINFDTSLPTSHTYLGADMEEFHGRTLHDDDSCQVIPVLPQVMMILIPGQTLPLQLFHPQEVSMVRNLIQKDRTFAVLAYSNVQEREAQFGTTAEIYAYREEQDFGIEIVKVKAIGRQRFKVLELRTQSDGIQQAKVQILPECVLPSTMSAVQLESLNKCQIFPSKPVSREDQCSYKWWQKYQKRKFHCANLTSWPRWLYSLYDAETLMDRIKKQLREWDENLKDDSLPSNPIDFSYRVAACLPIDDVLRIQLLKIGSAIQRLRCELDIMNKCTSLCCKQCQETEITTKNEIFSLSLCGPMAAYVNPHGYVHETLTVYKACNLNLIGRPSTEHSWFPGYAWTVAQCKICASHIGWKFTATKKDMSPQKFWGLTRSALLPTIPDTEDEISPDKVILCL
T4 sequence (Q9H8M2 whole entry, looked up): as the sequence (Q9H8M2 whole entry, looked up) above
Outline: (§3)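 Cells given 1 µM compound before harvest: HeLa 4 h, RI-1 2 h and 8 h. BRD9, BRD7 and β-actin detected by Western blot; band intensities quantified.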

[17] = molecular target: T5, Protein cereblon/Bromodomain-containing protein 7 (Homo sapiens) (UniProt Q9NPI1+Q96SW2); test: PROTAC activity at CRBN/BRD7 in human HeLa cells assessed as remaining BRD7 protein level at 1 uM incubated for 4 hrs by Western blot analysis relative to control; format: cell-based; outline: as §3
T5 sequence (Q96SW2 whole entry, looked up): as the sequence (Q96SW2 whole entry, looked up) above
T5 sequence (Q9NPI1 whole entry, looked up): as the sequence (Q9NPI1 whole entry, looked up) above

[18] = molecular target: T5, Protein cereblon/Bromodomain-containing protein 7 (Homo sapiens); test: PROTAC activity at CRBN/BRD7 in human HeLa cells assessed as remaining BRD7 protein level at 1 uM incubated for 16 hrs by Western blot analysis relative to control; format: cell-based
Outline: (§4)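 HeLa cells given 1 µM compound for 16 h before harvest. BRD9, BRD7 and β-actin detected by Western blot; band intensities quantified.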

[19] = molecular target: T5, Protein cereblon/Bromodomain-containing protein 7 (Homo sapiens); test: PROTAC activity at CRBN/BRD7 in human Ri-1 cells assessed as remaining BRD7 protein level at 1 uM incubated for 2 hrs by Western blot analysis relative to control; format: cell-based; outline: as §3
[20] = molecular target: T4, Protein cereblon/Bromodomain-containing protein 9 (Homo sapiens); test: PROTAC activity at CRBN/BRD9 in human Ri-1 cells assessed as remaining BRD9 protein level at 1 uM incubated for 2 hrs by Western blot analysis relative to control; format: cell-based; outline: as §3
[21] = molecular target: T4, Protein cereblon/Bromodomain-containing protein 9 (Homo sapiens); test: PROTAC activity at CRBN/BRD9 in human HeLa cells assessed as remaining BRD9 protein level at 1 uM incubated for 16 hrs by Western blot analysis relative to control; format: cell-based; outline: as §4
A204 = test: Antiproliferative activity against human A204 cells assessed as inhibition of cell growth incubated for 7 days by CellTiterGlo assay; format: functional, cell-based; settings: A204, 168 h
[22] = molecular target: T4, Protein cereblon/Bromodomain-containing protein 9 (Homo sapiens); test: PROTAC activity at CRBN/BRD9 in human Ri-1 cells assessed as remaining BRD9 protein level at 1 uM incubated for 8 hrs by Western blot analysis relative to control; format: cell-based; outline: as §3
[23] = molecular target: T5, Protein cereblon/Bromodomain-containing protein 7 (Homo sapiens); test: PROTAC activity at CRBN/BRD7 in human Ri-1 cells assessed as remaining BRD7 protein level at 1 uM incubated for 8 hrs by Western blot analysis relative to control; format: cell-based; outline: as §3

Compound `COc1cc(-c2cn(C)c(=O)c3cnccc23)cc(OC)c1CN1CCN(CCOCCOCCOc2cc(-c3scnc3C)ccc2CNC(=O)[C@@H]2C[C@@H](O)CN2C(=O)[C@@H](NC(=O)C2(F)CC2)C(C)(C)C)CC1` has an Activity [1] of 145%, an Activity [2] of 68% and a T1/2 [3] of 3.47 h. The deltaG [4] was -20.7 kcal/mol, the Activity [5] was 1.56 10^6No_unit and the Activity [6] was 60%. For the same compound, the Activity [7] was “Active”, the Emax [8] was 80% and the Activity [9] was > 50%. The Activity [10] was 36%, the Activity [11] was 100% and the Activity [12] was 7%. The Activity [13] was 90% and the Activity [14] was 127%.

`Cc1ncsc1-c1ccc(CNC(=O)[C@@H]2C[C@@H](O)CN2C(=O)[C@@H](NC(=O)COCCOCCOCCNC(=O)C[C@@H]2N=C(c3ccc(Cl)cc3)c3c(sc(C)c3C)-n3c(C)nnc32)C(C)(C)C)cc1` gave a deltaG [15] of -22.2 kcal/mol.

`COc1cc(-c2cn(C)c(=O)c3cnccc23)cc(OC)c1CN1CCN(CCOCCOCC(=O)NCCNc2cccc3c2C(=O)N(C2CCC(=O)NC2=O)C3=O)CC1` (centres undefined) was tested, and the Activity [16] was 6%, the Activity [17] was 81% and the Activity [18] was 97%. It also gave an Activity [19] of 158%, an Activity [20] of 5% and an Activity [21] of 7%. The IC50 (A204) was 305 nM, the Activity [22] was 2% and the Activity [23] was 225%.
